Reference: ChEMBL document CHEMBL5154945, “Discovery and Optimization of Pyrrolopyrimidine Derivatives as Selective Disruptors of the Perinucleolar Compartment, a Marker of Tumor Progression toward Metastasis” (J Med Chem, 2022)
Values joined by “and” are separate entries in the source; they are usually repeats but may differ in a detail not shown here. Equal entries are not always repeated.

What was measured:
[1] = Cytotoxicity against human PC-3M cells expressing PTB/GFP fusion protein assessed as reduction in ATP level and measured after 24 to 48 hrs by ATPlite luminescence assay; assay type: toxicity, cell-based
PC-3M = test: Antiproliferative activity against human PC-3M cells expressing PTB/GFP fusion protein assessed as cell growth inhibition at < 100 nM and measured every four hrs for 130 hrs by IncuCyte zoom live cell analysis; assay type: functional, cell-based; conditions: DDE = dose-dependent effect
Outline: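 PC3M cells stably expressing GFP-PTB, grown in DMEM with 10% FBS and 1% penicillin/streptomycin, seeded at 1.25×10^4 cells/ml in 384-well plates and left overnight at 37 °C, 5% CO2. Compound added in DMEM to give 11 final concentrations from 10 nM to 20 μM. Brightfield images were taken every 4 h for about 130 h and scored as percent confluence.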

[2] = Kinetic solubility of compound
[3] = Tmax in female BALB/c mouse at 25 mg/kg, ip and measured upto 48 hrs by LC-MS/MS analysis; assay type: ADME, organism-based; conditions: in vivo
Outline: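 Fed female BALB/c mice, about 6–8 weeks old and 25–30 g, received a single IP dose of 5 or 25 mpk in NMP/PEG400/HP-β-CD aqueous vehicle (0.5 mg/mL for the 5 mpk dose). Three mice per time point were sampled up to 48 h by retro-orbital bleed under isoflurane into K2EDTA. Plasma was spun at 2000 g, 4 °C, frozen at -80 °C, and assayed by LC/MS/MS.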

[4] = Clast in male C57BL/6 mouse at 50 mg/kg, ip at 48 hrs by LC-MS/MS analysis; conditions: in vivo
[5] = AUC (0 to 48 hrs) in female BALB/c mouse at 5 mg/kg, ip at 48 hrs by LC-MS/MS analysis; assay type: ADME, organism-based; design: time 48 hrs, dose 5 mg/kg, route ip; conditions: in vivo
Outline: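 Fed female BALB/c mice, about 6–8 weeks old and 25–30 g, received a single IP dose. The vehicle was 5-10% NMP + 20% PEG400 + 70-75% (25% HP-β-CD in water), with the drug at 2.5/0.5 mg/mL. Blood was taken by retro-orbital puncture under isoflurane into K2EDTA tubes, 3 mice per time point, over 48 h. Plasma was prepared at 2000 g, 5 min, 4 °C, and measured by LC/MS/MS.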

A549 = test: Anticancer activity against human A549 cells assessed as cell growth inhibition; assay type: functional, cell-based; conditions: dose 1-100 µM, DDE = dose-dependent effect
NCI-H23 = test: Anticancer activity against human NCI-H23 cells assessed as cell growth inhibition; assay type: functional, cell-based; conditions: dose 1-100 µM, DDE = dose-dependent effect
NCI-H460 = test: Anticancer activity against human NCI-H460 cells assessed as cell growth inhibition; assay type: functional, cell-based; conditions: dose 1-100 µM, DDE = dose-dependent effect
NCI-H522 = test: Anticancer activity against human NCI-H522 cells assessed as cell growth inhibition; assay type: functional, cell-based; conditions: dose 1-100 µM, DDE = dose-dependent effect
SF-539 = test: Anticancer activity against human SF-539 cells assessed as cell growth inhibition; assay type: functional, cell-based; conditions: dose 1-100 µM, DDE = dose-dependent effect
SNB-75 = test: Anticancer activity against human SNB-75 cells assessed as cell growth inhibition; assay type: functional, cell-based; conditions: dose 1-100 µM, DDE = dose-dependent effect
MDA-MB-435 = test: Anticancer activity against human MDA-MB-435 cells assessed as cell growth inhibition; assay type: functional, cell-based; conditions: dose 1-100 µM, DDE = dose-dependent effect
SK-MEL-5 = test: Anticancer activity against human SK-MEL-5 cells assessed as cell growth inhibition; assay type: functional, cell-based; conditions: dose 1-100 µM, DDE = dose-dependent effect
UACC-62 = test: Anticancer activity against human UACC-62 cells assessed as cell growth inhibition; assay type: functional, cell-based; conditions: dose 1-100 µM, DDE = dose-dependent effect
OVCAR-3 = test: Anticancer activity against human OVCAR-3 cells assessed as cell growth inhibition; assay type: functional, cell-based; conditions: dose 1-100 µM, DDE = dose-dependent effect
OVCAR-4 = test: Anticancer activity against human OVCAR-4 cells assessed as cell growth inhibition; assay type: functional, cell-based; conditions: dose 1-100 µM, DDE = dose-dependent effect
OVCAR-5 = test: Anticancer activity against human OVCAR-5 cells assessed as cell growth inhibition; assay type: functional, cell-based; conditions: dose 1-100 µM, DDE = dose-dependent effect
786-0 = test: Anticancer activity against human 786-0 cells assessed as cell growth inhibition; assay type: functional, cell-based; conditions: dose 1-100 µM, DDE = dose-dependent effect
TK-10 = test: Anticancer activity against human TK-10 cells assessed as cell growth inhibition; assay type: functional, cell-based; conditions: dose 1-100 µM, DDE = dose-dependent effect
MCF7 = test: Anticancer activity against human MCF7 cells assessed as cell growth inhibition; assay type: functional, cell-based; conditions: dose 1-100 µM, DDE = dose-dependent effect
MDA-MB-231 = test: Anticancer activity against human MDA-MB-231 cells assessed as cell growth inhibition; assay type: functional, cell-based; conditions: dose 1-100 µM, DDE = dose-dependent effect
Hs-578T = test: Anticancer activity against human Hs-578T cells assessed as cell growth inhibition; assay type: functional, cell-based; conditions: dose 1-100 µM, DDE = dose-dependent effect
[6] = biological target: 5-hydroxytryptamine receptor 1D (Homo sapiens) (UniProt P28221); test: Binding affinity to 5-HT1D receptor (unknown origin) at 10000 nM by radioligand displacement assay relative to control
[7] = biological target: 5-hydroxytryptamine receptor 1E (Homo sapiens) (UniProt P28566); test: Binding affinity to 5-HT1E receptor (unknown origin) at 10000 nM by radioligand displacement assay relative to control
[8] = biological target: 5-hydroxytryptamine receptor 7 (Homo sapiens) (UniProt P34969); test: Binding affinity to 5-HT7 receptor (unknown origin) at 10000 nM by radioligand displacement assay relative to control
[9] = biological target: Alpha-2A adrenergic receptor (Homo sapiens) (UniProt P08913); test: Binding affinity to alpha2A receptor (unknown origin) at 10000 nM by radioligand displacement assay relative to control
[10] = biological target: Alpha-2B adrenergic receptor (Homo sapiens) (UniProt P18089); test: Binding affinity to alpha2B receptor (unknown origin) at 10000 nM by radioligand displacement assay relative to control
[11] = biological target: D(3) dopamine receptor (Homo sapiens) (UniProt P35462); test: Binding affinity to D3 receptor (unknown origin) at 10000 nM by radioligand displacement assay relative to control
[12] = biological target: D(4) dopamine receptor (Homo sapiens) (UniProt P21917); test: Binding affinity to D4 receptor (unknown origin) at 10000 nM by radioligand displacement assay relative to control
[13] = biological target: D(1B) dopamine receptor (Homo sapiens) (UniProt P21918); test: Binding affinity to D5 receptor (unknown origin) at 10000 nM by radioligand displacement assay relative to control
[14] = biological target: GABA-A receptor; anion channel (Homo sapiens) (UniProt P14867+P47870+P18507+P28472+P48169+Q99928+Q9UN88+P34903+O00591+O14764+Q8N1C3+P18505+P78334+P47869+P31644+Q16445); test: Binding affinity to GABAA receptor (unknown origin) at 10000 nM by radioligand displacement assay relative to control; assay type: protein-complex assay
[15] = biological target: Histamine H2 receptor (Homo sapiens) (UniProt P25021); test: Binding affinity to H2 receptor (unknown origin) at 10000 nM by radioligand displacement assay relative to control
[16] = biological target: Muscarinic acetylcholine receptor M2 (Homo sapiens) (UniProt P08172); test: Binding affinity to M2 receptor (unknown origin) at 10000 nM by radioligand displacement assay relative to control
[17] = biological target: Sodium-dependent noradrenaline transporter (Homo sapiens) (UniProt P23975); test: Binding affinity to NET receptor (unknown origin) at 10000 nM by radioligand displacement assay relative to control
[18] = biological target: Sodium-dependent serotonin transporter (Homo sapiens) (UniProt P31645); test: Binding affinity to SERT receptor (unknown origin) at 10000 nM by radioligand displacement assay relative to control
Sequence of Sodium-dependent serotonin transporter (Homo sapiens) (P31645 whole entry, looked up): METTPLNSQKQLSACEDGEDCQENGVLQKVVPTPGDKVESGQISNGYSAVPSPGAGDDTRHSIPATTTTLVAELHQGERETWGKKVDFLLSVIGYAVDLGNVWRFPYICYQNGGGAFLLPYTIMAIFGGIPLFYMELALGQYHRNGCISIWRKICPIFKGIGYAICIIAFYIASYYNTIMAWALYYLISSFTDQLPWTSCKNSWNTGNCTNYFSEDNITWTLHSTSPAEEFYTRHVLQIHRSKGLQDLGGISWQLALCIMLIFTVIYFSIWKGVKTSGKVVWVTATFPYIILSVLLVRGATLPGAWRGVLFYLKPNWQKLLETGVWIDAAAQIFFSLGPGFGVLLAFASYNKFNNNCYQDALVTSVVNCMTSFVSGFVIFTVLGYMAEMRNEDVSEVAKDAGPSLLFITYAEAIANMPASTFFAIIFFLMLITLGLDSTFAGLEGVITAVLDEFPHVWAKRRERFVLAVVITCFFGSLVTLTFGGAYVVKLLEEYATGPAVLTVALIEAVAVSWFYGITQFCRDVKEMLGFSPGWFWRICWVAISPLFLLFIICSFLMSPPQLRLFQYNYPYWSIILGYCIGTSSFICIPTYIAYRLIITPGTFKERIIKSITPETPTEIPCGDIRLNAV

Sequence of 5-hydroxytryptamine receptor 1D (Homo sapiens) (P28221 whole entry): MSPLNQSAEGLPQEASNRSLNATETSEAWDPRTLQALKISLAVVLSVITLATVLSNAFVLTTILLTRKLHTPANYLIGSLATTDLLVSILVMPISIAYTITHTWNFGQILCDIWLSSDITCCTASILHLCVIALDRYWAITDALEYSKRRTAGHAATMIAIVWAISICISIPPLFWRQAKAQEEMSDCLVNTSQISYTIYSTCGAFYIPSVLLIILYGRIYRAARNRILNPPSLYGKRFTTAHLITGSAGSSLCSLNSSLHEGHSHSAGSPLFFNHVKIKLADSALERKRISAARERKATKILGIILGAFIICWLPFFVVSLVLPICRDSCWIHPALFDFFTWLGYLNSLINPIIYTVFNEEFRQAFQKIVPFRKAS
Sequence of Histamine H2 receptor (Homo sapiens) (P25021 whole entry): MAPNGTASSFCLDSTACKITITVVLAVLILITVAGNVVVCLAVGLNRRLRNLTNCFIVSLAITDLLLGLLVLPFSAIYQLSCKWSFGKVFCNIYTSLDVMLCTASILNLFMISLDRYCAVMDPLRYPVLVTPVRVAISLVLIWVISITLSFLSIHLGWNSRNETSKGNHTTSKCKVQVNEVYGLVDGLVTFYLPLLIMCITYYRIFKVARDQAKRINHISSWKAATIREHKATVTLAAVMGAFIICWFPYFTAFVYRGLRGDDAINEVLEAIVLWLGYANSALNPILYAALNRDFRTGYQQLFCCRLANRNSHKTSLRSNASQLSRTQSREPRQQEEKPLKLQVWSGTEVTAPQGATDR
Sequence of D(3) dopamine receptor (Homo sapiens) (P35462 whole entry): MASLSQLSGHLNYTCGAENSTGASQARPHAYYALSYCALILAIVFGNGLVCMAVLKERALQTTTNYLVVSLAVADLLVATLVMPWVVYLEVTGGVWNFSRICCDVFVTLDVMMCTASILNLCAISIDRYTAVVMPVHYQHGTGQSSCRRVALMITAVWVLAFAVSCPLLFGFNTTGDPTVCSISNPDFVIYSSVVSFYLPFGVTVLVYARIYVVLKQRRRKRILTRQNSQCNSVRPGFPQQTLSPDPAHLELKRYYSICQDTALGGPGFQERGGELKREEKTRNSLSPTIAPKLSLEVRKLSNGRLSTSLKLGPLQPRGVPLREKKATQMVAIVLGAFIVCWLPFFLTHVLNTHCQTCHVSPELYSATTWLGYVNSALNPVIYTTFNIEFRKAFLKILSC
Sequence of D(1B) dopamine receptor (Homo sapiens) (P21918 whole entry): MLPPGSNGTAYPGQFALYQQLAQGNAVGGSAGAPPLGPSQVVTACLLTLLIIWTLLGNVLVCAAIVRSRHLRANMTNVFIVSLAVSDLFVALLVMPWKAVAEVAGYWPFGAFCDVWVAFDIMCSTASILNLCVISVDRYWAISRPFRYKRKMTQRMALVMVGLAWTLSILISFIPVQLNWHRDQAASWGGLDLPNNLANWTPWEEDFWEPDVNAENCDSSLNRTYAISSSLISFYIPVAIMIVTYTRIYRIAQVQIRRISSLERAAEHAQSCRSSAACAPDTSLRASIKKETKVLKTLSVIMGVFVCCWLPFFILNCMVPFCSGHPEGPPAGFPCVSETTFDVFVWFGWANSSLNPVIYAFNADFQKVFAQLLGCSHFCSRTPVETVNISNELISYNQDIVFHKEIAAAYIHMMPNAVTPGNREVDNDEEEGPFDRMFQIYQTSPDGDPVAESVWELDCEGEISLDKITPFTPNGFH
Sequence of Muscarinic acetylcholine receptor M2 (Homo sapiens) (P08172 whole entry): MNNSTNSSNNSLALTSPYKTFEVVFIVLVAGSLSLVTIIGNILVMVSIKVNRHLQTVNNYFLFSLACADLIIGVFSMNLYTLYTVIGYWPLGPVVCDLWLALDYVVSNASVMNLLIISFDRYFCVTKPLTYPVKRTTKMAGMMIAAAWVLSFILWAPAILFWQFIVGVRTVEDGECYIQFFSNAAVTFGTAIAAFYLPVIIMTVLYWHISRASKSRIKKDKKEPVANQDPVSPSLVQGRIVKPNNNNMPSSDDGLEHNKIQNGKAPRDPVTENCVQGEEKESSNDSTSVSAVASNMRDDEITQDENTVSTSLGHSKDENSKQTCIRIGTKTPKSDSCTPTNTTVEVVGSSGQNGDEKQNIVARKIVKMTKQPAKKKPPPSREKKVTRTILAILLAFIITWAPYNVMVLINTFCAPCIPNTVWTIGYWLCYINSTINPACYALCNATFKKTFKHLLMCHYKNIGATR
Sequence of Alpha-2A adrenergic receptor (Homo sapiens) (P08913 whole entry): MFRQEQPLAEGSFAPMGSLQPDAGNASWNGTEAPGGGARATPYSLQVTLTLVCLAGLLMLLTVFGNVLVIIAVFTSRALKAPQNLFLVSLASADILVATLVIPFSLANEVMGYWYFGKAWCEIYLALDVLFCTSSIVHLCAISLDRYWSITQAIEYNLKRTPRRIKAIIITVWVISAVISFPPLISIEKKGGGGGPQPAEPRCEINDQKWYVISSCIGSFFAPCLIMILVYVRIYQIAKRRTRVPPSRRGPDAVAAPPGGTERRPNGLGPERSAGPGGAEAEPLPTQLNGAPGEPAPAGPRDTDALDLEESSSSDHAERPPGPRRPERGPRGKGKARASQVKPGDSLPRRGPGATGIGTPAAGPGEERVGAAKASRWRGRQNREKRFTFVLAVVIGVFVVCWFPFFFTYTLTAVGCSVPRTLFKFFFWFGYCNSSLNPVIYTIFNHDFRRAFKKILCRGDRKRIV
Sequence of 5-hydroxytryptamine receptor 1E (Homo sapiens) (P28566 whole entry): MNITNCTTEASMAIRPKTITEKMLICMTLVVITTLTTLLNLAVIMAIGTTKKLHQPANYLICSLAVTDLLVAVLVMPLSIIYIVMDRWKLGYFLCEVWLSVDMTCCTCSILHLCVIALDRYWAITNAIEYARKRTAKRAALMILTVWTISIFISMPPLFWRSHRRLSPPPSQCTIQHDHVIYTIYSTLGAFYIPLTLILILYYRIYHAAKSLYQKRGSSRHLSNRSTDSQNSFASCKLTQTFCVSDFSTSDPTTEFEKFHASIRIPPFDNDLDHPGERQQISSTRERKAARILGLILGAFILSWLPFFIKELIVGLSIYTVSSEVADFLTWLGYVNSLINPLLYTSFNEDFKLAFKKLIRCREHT
Sequence of Alpha-2B adrenergic receptor (Homo sapiens) (P18089 whole entry): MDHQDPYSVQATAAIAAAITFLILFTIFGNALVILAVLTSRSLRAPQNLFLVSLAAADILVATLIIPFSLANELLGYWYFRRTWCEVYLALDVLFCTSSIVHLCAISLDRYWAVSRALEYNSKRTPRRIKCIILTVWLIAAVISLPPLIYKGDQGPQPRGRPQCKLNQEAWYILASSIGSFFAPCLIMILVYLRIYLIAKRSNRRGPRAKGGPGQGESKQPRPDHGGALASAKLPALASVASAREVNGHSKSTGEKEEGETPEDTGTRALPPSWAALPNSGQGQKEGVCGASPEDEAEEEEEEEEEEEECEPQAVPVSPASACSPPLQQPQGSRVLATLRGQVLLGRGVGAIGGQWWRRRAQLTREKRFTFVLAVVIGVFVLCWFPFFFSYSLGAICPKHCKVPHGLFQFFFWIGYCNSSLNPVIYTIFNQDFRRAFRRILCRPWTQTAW
Sequence of 5-hydroxytryptamine receptor 7 (Homo sapiens) (P34969 whole entry): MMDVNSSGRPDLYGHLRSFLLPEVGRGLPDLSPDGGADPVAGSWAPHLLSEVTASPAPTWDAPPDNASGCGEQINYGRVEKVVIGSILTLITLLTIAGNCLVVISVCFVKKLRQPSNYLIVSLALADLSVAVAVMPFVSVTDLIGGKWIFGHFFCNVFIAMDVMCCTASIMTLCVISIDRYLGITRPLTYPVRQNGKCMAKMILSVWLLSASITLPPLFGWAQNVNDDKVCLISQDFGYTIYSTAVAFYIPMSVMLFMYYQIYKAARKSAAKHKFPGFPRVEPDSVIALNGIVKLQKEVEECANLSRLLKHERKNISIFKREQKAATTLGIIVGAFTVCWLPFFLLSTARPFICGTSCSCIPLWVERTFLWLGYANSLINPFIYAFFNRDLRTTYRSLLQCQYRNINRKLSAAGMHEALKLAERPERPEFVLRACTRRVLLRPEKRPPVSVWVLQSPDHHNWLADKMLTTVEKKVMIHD
Sequence of D(4) dopamine receptor (Homo sapiens) (P21917 whole entry): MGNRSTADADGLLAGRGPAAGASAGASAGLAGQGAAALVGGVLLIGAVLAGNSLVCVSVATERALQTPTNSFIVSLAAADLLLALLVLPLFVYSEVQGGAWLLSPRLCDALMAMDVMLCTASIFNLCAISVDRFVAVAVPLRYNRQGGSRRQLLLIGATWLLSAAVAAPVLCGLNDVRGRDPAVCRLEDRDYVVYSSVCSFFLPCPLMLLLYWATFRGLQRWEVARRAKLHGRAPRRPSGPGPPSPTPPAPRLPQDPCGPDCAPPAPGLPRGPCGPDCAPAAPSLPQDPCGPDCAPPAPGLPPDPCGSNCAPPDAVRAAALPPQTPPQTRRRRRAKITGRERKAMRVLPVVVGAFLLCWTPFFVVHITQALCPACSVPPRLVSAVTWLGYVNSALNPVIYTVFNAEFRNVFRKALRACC

N=c1c2c(-c3ccccc3)c(-c3ccccc3)n(Cc3ccccc3)c2ncn1[C@H]1CC[C@H](O)CC1 [ML-246]
IC50 [1]: 7.65 µM
Activity (PC-3M): Dde
solubility kinetic [2]: > 99 µM and > 47 µg/mL
Tmax [3]: 30 min
concentration at 48 h [4]: 1.32 µM
AUC [5]: 6.08 µM·h
Activity (A549): Dde
Activity (NCI-H23): Dde
Activity (NCI-H460): Dde
Activity (NCI-H522): Dde
Activity (SF-539): Dde
Activity (SNB-75): Dde
Activity (MDA-MB-435): Dde
Activity (SK-MEL-5): Dde
Activity (UACC-62): Dde
Activity (OVCAR-3): Dde
Activity (OVCAR-4): Dde
Activity (OVCAR-5): Dde
Activity (786-0): Dde
Activity (TK-10): Dde
Activity (MCF7): Dde
Activity (MDA-MB-231): Dde
Activity (Hs-578T): Dde
Activity [6]: < 50%
Activity [7]: < 50%
Activity [8]: < 50%
Activity [9]: < 50%
Activity [10]: < 50%
Activity [11]: < 50%
Activity [12]: < 50%
Activity [13]: < 50%
Activity [14]: < 50%
Activity [15]: < 50%
Activity [16]: < 50%
Activity [17]: < 50%
Activity [18]: < 50%
